Measurements of several laboratories.
Compare with care: the assays were run in different laboratories. pEC50: −log10 of the molar value.
Action: agonist
GPR84: G-protein coupled receptor 84 (GPR84, Homo sapiens, UniProt Q9NQS5)
AVPR2: Vasopressin V2 receptor (AVPR2, Homo sapiens, UniProt P30518)
MC3R: Melanocortin receptor 3 (MC3R, Homo sapiens, UniProt P41968)
Peroxisome proliferator-activated receptor alpha: Peroxisome proliferator-activated receptor alpha (Rattus norvegicus, UniProt P37230)
DRD2: D(2) dopamine receptor (DRD2, Homo sapiens, UniProt P14416)
Neuromedin-U receptor 2: Neuromedin-U receptor 2 (Mus musculus, UniProt Q8BZ39)

With `CCCCCCCCCNc1cc(=O)[nH]c(=O)[nH]1` the pEC50 was 7.52 (GPR84; cAMP).
For `NCCCC[C@H](NC(=O)[C@@H]1CCCN1C(=O)[C@@H]1CSSC[C@H](NC(=O)CNC(=O)CNC(=O)CN)C(=O)N[C@@H](Cc2ccc(O)cc2)C(=O)N[C@@H](Cc2ccccc2)C(=O)N[C@@H](CCC(N)=O)C(=O)N[C@@H](CC(N)=O)C(=O)N1)C(=O)NCC(N)=O`, the pEC50 was 7.55 (AVPR2; cAMP; TR-FRET).
The pEC50 of `CC(=O)N[C@H]1CSSC[C@@H](C(=O)N[C@@H](Cc2c[nH]c3ccccc23)C(N)=O)NC(=O)[C@@H](Cc2ccccc2)NC(=O)[C@H](CCCNC(=N)N)NC1=O` is reported as 5.62 (MC3R; cAMP).
For `CC(C)=CCNc1ncnc2c1ncn2[C@@H]1O[C@H](CO)[C@@H](O)[C@H]1O`, the pEC50 was 5.70 (Adenosine receptor A3 (ADORA3, Homo sapiens, UniProt P0DMS8); cAMP).
The pEC50 of `O=c1[nH]c(NCCc2ccc(Br)cc2)c(Br)c(=O)[nH]1` is reported as 6.43 (GPR84; cAMP).
`Cc1ccc(C)c(OCCCC(C)(C)C(=O)O)c1` has a pEC50 of 3.91 (Peroxisome proliferator-activated receptor alpha; reporter gene; luciferase).
`FC(F)(F)c1nc2cc(OCCCCN3CCN(c4cccc(Cl)c4Cl)CC3)ccc2s1` has a pEC50 of 6.80 (DRD2; β-arrestin recruitment).
The pEC50 of `CCCCCCCCCCNc1cc(O)nc(O)n1` is reported as 7.68 (GPR84; cAMP).
For `CCCC[C@H](NC(=O)[C@H](CO)NC(=O)[C@H](Cc1ccc(O)cc1)NC(=O)[C@H](CO)NC(C)=O)C(=O)N[C@@H](CCC(=O)O)C(=O)N[C@@H](Cc1c[nH]cn1)C(=O)N[C@@H](C)C(=O)N[C@@H](CCCNC(=N)N)C(=O)N[C@@H](Cc1c[nH]c2ccccc12)C(=O)NCC(=O)N[C@@H](CCCCN)C(=O)N1CCC[C@H]1C(=O)N[C@H](C(=O)NCC(=O)N[C@@H](CCCCN)C(=O)N[C@@H](CCCCN)C(=O)N[C@@H](CCCNC(=N)N)C(N)=O)C(C)C`, the pEC50 was 6.78 (MC3R; cAMP).
For `CC(C)C[C@H](NC(=O)[C@H](Cc1ccccc1)NC(=O)[C@@H](N)Cc1ccc(O)cc1)C(=O)N[C@@H](Cc1ccccc1)C(=O)N[C@@H](CCCNC(=N)N)C(=O)N1CCC[C@H]1C(=O)N[C@@H](CCCNC(=N)N)C(=O)N[C@@H](CC(N)=O)C(N)=O`, the pEC50 was 8.08 (Neuromedin-U receptor 2; β-arrestin recruitment).
`C[C@H](NC(=O)Cc1ccccc1)C(=O)N[C@H](Cc1c[nH]c2ccccc12)C(=O)NCCc1ccccc1` gave a pEC50 of 6.96 (Bombesin receptor subtype-3 (Brs3, Rattus norvegicus, UniProt Q8K418); calcium signal; fluorescence).
`CC(C)C[C@H](NC(=O)[C@H](Cc1ccccc1)NC(=O)[C@H](Cc1ccc(O)cc1)NC(=O)CNC(=O)[C@H](CCCNC(=N)N)NC(=O)[C@H](CO)NC(=O)[C@H](CCC(N)=O)NC(=O)[C@H](CO)NC(=O)[C@H](C)NC(=O)[C@H](Cc1ccccc1)NC(=O)[C@@H]1CCCN1C(=O)[C@H](CO)NC(=O)[C@H](CCC(N)=O)NC(=O)[C@H](Cc1ccccc1)NC(=O)[C@H](CCC(=O)O)NC(=O)[C@H](CCC(=O)O)NC(=O)[C@H](CC(=O)O)NC(=O)[C@@H](NC(=O)[C@H](CCCNC(=N)N)NC(=O)[C@@H](N)Cc1ccccc1)C(C)C)C(=O)N[C@@H](Cc1ccccc1)C(=O)N[C@@H](CCCNC(=N)N)C(=O)N1CCC[C@H]1C(=O)N[C@@H](CCCNC(=N)N)C(=O)N[C@@H](CC(N)=O)C(N)=O` has a pEC50 of 9.48 (Neuromedin-U receptor 2; β-arrestin recruitment).
`CC(C)(Oc1ccc(C(=O)c2ccc(Cl)cc2)cc1)C(=O)O` gave a pEC50 of 3.71 (Peroxisome proliferator-activated receptor alpha; reporter gene; luciferase).
For `O=c1cc(NCCc2cccc(F)c2)[nH]c(=O)[nH]1`, the pEC50 was 6.41 (GPR84; cAMP).
`CNc1nc2cc(OCCCCN3CCN(c4cccc5ccc(C)nc45)CC3)ccc2s1` has a pEC50 of 7.55 (DRD2; cAMP; luciferase).
With `O=Nc1c(NCCCc2ccccc2)[nH]c(=O)[nH]c1=O` the pEC50 was 5.82 (GPR84; cAMP).
With `NCCCC[C@H](NC(=O)[C@@H]1CCCN1C(=O)[C@@H]1CSSC[C@H](N)C(=O)N[C@@H](Cc2ccc(O)cc2)C(=O)N[C@@H](Cc2ccccc2)C(=O)N[C@@H](CCC(N)=O)C(=O)N[C@@H](CC(N)=O)C(=O)N1)C(=O)NCC(N)=O` the pEC50 was 10.62 (AVPR2; cAMP; TR-FRET).
